Structures are written as SMILES. The source made the active and inactive calls.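 The calls were made as follows: active = compounds cutting cell ATP light whose fitted AC50 is at most double the top dose tried; inconclusive = flat moderate signal loss, or an unreliable curve fit; inactive = the rest.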

Experiment [1] is described as follows: ldlA[mSR-BI] cell viability loss – CellTiter-Glo luminescence, 24 h, dry powder, set 5, cytotoxicity control for SR-BI HDL uptake inhibitor project, dose response (AID 602126). Particulars: ldlA[mSR-BI] CHO cells viability, CellTiter-Glo ATP luminescence, 24 h. The gist of the method:
(§1)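 material = ldlA[mSR-BI] cells | quantity = 4,000 cells per well | times = 24 h compound exposure at 37 °C, then 10 min with detection reagent | signal = luminescence of cellular ATP via CellTiter-Glo luciferase reagent | read-out = IC50 of cell viability from ATP-dependent luminescence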
In general terms: Cellular ATP, detected with luciferase, serves as a proxy for viable cell number.

In experiment [2] the test system is ldlA[mSR-BI] CHO cells viability, CellTiter-Glo ATP luminescence, 24 h. The experiment is described as above. An outline of the steps:
as §1

Turning to `CC(C(=O)NC1CCCC1)N(C(=O)Cn1nnc(-c2ccccc2Cl)n1)C1CCCCC1` (stereo unspecified), in experiment [1] (at 35 µM (top of the series)), the activity change, negative = cytotoxicity was -11.7% (inactive).

As for `C[C@@H]1CN([C@H](C)CO)C(=O)c2cc(NC(=O)Cc3cn(C)c4ccccc34)ccc2O[C@H]1CN(C)C(=O)Nc1ccc(F)cc1`, the activity change, negative = cytotoxicity in experiment [1] (at 35 µM (top of the series)) is -8.77% (inactive).

`CC(C(=O)NC1CCCC1)N(C(=O)Cn1nnc(-c2ccc(F)cc2)n1)C1CCCCC1` (stereo unspecified): the activity change, negative = cytotoxicity in experiment [1] (at 35 µM (top of the series)) is -24.9% (inactive). With `C[C@H]1CN([C@@H](C)CO)C(=O)c2cccc(NC(=O)Nc3ccccc3)c2O[C@@H]1CN(C)Cc1ccc(Cl)c(Cl)c1`, in experiment [1] (at 35 µM (top of the series)), the activity change, negative = cytotoxicity was -98.2% (inactive). Regarding `C[C@H]1CN([C@@H](C)CO)C(=O)c2cc(NC(=O)Cc3cn(C)c4ccccc34)ccc2O[C@H]1CN(C)S(=O)(=O)c1ccc(F)cc1`, in experiment [1] (at 30 µM (top of the series)), the activity change, negative = cytotoxicity is -19.8% (inactive). Take `CC(C)OCCCNC(=O)c1ccc(C2SCC(=O)N2Cc2ccco2)cc1` (stereo unspecified): the activity change, negative = cytotoxicity in experiment [1] (at 35 µM (top of the series)) is -15.7% (inactive). On the same count and under the same terms, the result for `CC(C)(C)NC(=O)N1CCN(c2ncccc2C(F)(F)F)CC1` reads -9.57% (inactive); that for `C[C@H]1CN([C@@H](C)CO)C(=O)c2cccc(NC(=O)Nc3ccccc3)c2O[C@@H]1CN(C)S(C)(=O)=O`, 1.04% (inactive); that for `CCC(=O)N1CCc2cc(-c3coc(NC(=O)c4ccco4)n3)ccc21`, -8.19% (inactive). On to `CCC(=O)Nc1ccc(-c2csc(NC(=O)c3ccco3)n2)cc1`, for which, in experiment [1] (at 35 µM (top of the series)), the activity change, negative = cytotoxicity is -1.37% (inactive). In the case of `O=C(Nc1ccc(-c2nc3ccc(NC(=O)c4ccccc4[N+](=O)[O-])cc3[nH]2)cc1)c1ccccc1[N+](=O)[O-]`, the activity change, negative = cytotoxicity in experiment [1] (at 35 µM (top of the series)) is -15.1% (inactive).

`C[C@H](CO)N1C[C@H](C)[C@H](CN(C)S(=O)(=O)c2ccc(Cl)cc2)Oc2ccc(NC(=O)Cc3cn(C)c4ccccc34)cc2C1=O`: the activity change, negative = cytotoxicity in experiment [1] (at 35 µM (top of the series)) was -19.4% (inactive). With `CCOC(=O)Nc1cccc(NC(=O)c2cc(OC)cc(OC)c2)c1`, the activity change, negative = cytotoxicity in experiment [1] (at 35 µM (top of the series)) is -19.4% (inactive). For the molecule `C[C@H](CO)N1C[C@H](C)[C@H](CN(C)S(=O)(=O)c2ccc(F)cc2)Oc2ccc(NS(C)(=O)=O)cc2C1=O`, in experiment [1] (at 35 µM (top of the series)), the activity change, negative = cytotoxicity was 11.2% (inactive).

Take `C[C@H]1CN([C@@H](C)CO)C(=O)c2cccc(NC(=O)Nc3ccccc3)c2O[C@@H]1CN(C)Cc1ccc(C(F)(F)F)cc1`: the activity change, negative = cytotoxicity in experiment [1] (at 35 µM (top of the series)) is -30.4% (inactive). `COc1ccc(-c2nnn(CC(=O)N(C3CCCCC3)C(C)C(=O)NC(C)(C)C)n2)cc1OC` (stereo unspecified): the activity change, negative = cytotoxicity in experiment [1] (at 35 µM (top of the series)) is -2.38% (inactive). Turning to `COc1ccc(-c2nnn(CC(=O)N(C3CCCCC3)C(C)C(=O)NC3CCCC3)n2)cc1OC` (stereo unspecified), the activity change, negative = cytotoxicity in experiment [1] (at 35 µM (top of the series)) was -8.68% (inactive).

On to `CCCn1ccc2cc(-c3csc(NC(=O)c4ccco4)n3)ccc21`, for which the activity change, negative = cytotoxicity in experiment [1] (at 35 µM (top of the series)) was -34.1% (inactive). Regarding `CC(C(=O)NC1CCCC1)N(C(=O)Cn1nnc(-c2ccc3c(c2)OCO3)n1)C1CCOCC1` (stereo unspecified), in experiment [1] (at 35 µM (top of the series)), the activity change, negative = cytotoxicity is -7.76% (inactive).

Regarding `Cc1cc(C)c2c(c1)NC(c1cc3c(cc1Br)OCO3)C1CC=CC21` (stereo unspecified), the activity change, negative = cytotoxicity in experiment [1] (at 35 µM (top of the series)) was -26.7% (inactive).

With `Cc1ccc(-c2nnn(CC(=O)N(C3CCCCC3)C(C)C(=O)NC3CCCC3)n2)cc1` (stereo unspecified), the activity change, negative = cytotoxicity in experiment [1] (at 35 µM (top of the series)) is -2.67% (inactive). Consider `C[C@@H]1CN([C@@H](C)CO)C(=O)c2cc(NC(=O)Cc3cn(C)c4ccccc34)ccc2O[C@H]1CN(C)S(=O)(=O)c1ccc(F)cc1`, for which the activity change, negative = cytotoxicity in experiment [1] (at 35 µM (top of the series)) is -9.34% (inactive). On to `CCC(=O)N1CCc2cc(-c3csc(NC(=O)c4ccc(F)c(OC)c4)n3)ccc21`, for which the activity change, negative = cytotoxicity in experiment [1] (at 35 µM (top of the series)) was -10.7% (inactive). In the case of `CCC(=O)N1CCc2cc(-c3csc(NC(=O)c4cocn4)n3)ccc21`, the activity change, negative = cytotoxicity in experiment [1] (at 35 µM (top of the series)) was -6.6% (inactive).

As for `CCC(=O)N1CCc2cc(-c3csc(NC(=O)c4ccno4)n3)ccc21`, in experiment [1] (at 35 µM (top of the series)), the activity change, negative = cytotoxicity was 0.915% (inactive). For `O=C(Nc1nc(-c2ccc3c(c2)CCN3C(=O)C2CC2)cs1)c1ccco1`, the activity change, negative = cytotoxicity in experiment [1] (at 35 µM (top of the series)) was -26.1% (inactive). Still for that read-out and setting: in the case of `C[C@H]1CN([C@@H](C)CO)C(=O)c2cc(NC(=O)Cc3cn(C)c4ccccc34)ccc2O[C@@H]1CN(C)S(=O)(=O)c1ccc(F)cc1` it was -15.6% (inactive). Consider `CCC(=O)N1CCc2cc(-c3coc(N)n3)ccc21`, for which the activity change, negative = cytotoxicity in experiment [1] (at 35 µM (top of the series)) was 3.91% (inactive). `CC(C(=O)NC1CCCC1)N(C(=O)Cn1nnc(-c2ccccc2F)n1)C1CCCCC1` (stereo unspecified): the activity change, negative = cytotoxicity in experiment [1] (at 35 µM (top of the series)) was -27.4% (inactive).

Take `C[C@@H]1CN([C@@H](C)CO)C(=O)c2cc(NC(=O)Cc3cn(C)c4ccccc34)ccc2O[C@H]1CN(C)S(=O)(=O)c1ccc(Cl)cc1`: the activity change, negative = cytotoxicity in experiment [1] (at 35 µM (top of the series)) was -7.85% (inactive). `CCC(=O)N1CCc2cc(-c3csc(NC(=O)C4CCCC4)n3)ccc21`: the activity change, negative = cytotoxicity in experiment [1] (at 35 µM (top of the series)) is 0.408% (inactive). With `COc1ccc(-c2nnn(CC(=O)N(C)C(C)C(=O)NC3CCCC3)n2)cc1OC` (stereo unspecified), the activity change, negative = cytotoxicity in experiment [1] (at 35 µM (top of the series)) is -6.96% (inactive). On to `CCC(=O)N1CCc2cc(-c3csc(/N=C(/OC)c4cc(OC)cc(OC)c4)n3)ccc21`, for which, in experiment [1] (at 35 µM (top of the series)), the activity change, negative = cytotoxicity was -10.7% (inactive).

Take `COc1ccccc1-c1nnn(CC(=O)N(C2CCCCC2)C(C)C(=O)NC2CCCC2)n1` (stereo unspecified): the activity change, negative = cytotoxicity in experiment [1] (at 35 µM (top of the series)) is 1.77% (inactive).

On to `C[C@H](CO)N1C[C@H](C)[C@@H](CN(C)S(=O)(=O)c2ccc(F)cc2)Oc2ccc(NC(=O)Cc3cn(C)c4ccccc34)cc2C1=O`, for which the activity change, negative = cytotoxicity in experiment [1] (at 35 µM (top of the series)) was -14% (inactive). On the same count and under the same terms, in the case of `COc1ccc(-c2nnn(CC(=O)N(C3CCCCC3)C(C)C(=O)NC3CC3)n2)cc1OC` (stereo unspecified) it was -10.4% (inactive).

Consider `C[C@@H]1CN([C@H](C)CO)C(=O)Cc2cc(NC(=O)Cc3cn(C)c4ccccc34)ccc2O[C@H]1CN(C)S(=O)(=O)c1ccc(F)cc1`, for which, in experiment [1] (at 35 µM (top of the series)), the activity change, negative = cytotoxicity was -14% (inactive).

For `CCC(=O)N1CCc2cc(-c3cnc(NC(C)=O)[nH]3)ccc21`, the activity change, negative = cytotoxicity in experiment [1] (at 35 µM (top of the series)) is -35.4% (inactive). Still for that read-out and setting: in the case of `Cc1ccc(-c2nnc(N3CCC(C)CC3)c3ccccc23)cc1C` it was -8.22% (inactive).

Turning to `CCC(=O)N1CCc2cc(-c3cnc(NC(=O)c4ccco4)[nH]3)ccc21`, the activity change, negative = cytotoxicity in experiment [1] (at 35 µM (top of the series)) was 2.33% (inactive).

For `C[C@H](CO)N1C[C@H](C)[C@H](CN(C)S(=O)(=O)c2ccc(F)cc2)Oc2ccc(NC(=O)CCC(F)(F)F)cc2C1=O`, the activity change, negative = cytotoxicity in experiment [1] (at 35 µM (top of the series)) is -2.53% (inactive).

Consider `C[C@H](CO)N1C[C@H](C)[C@H](CN(C)S(=O)(=O)c2ccc(F)cc2)Oc2ccc(NC(=O)Cc3ccccc3)cc2C1=O`, for which the activity change, negative = cytotoxicity in experiment [1] (at 35 µM (top of the series)) is -6.53% (inactive). Turning to `COc1cccc(-c2nnn(CC(=O)N(C3CCCCC3)C(C)C(=O)NC3CCCC3)n2)c1` (stereo unspecified), the activity change, negative = cytotoxicity in experiment [1] (at 35 µM (top of the series)) was -12.4% (inactive). Consider `CC(OC(=O)c1cccc(NS(C)(=O)=O)c1)C(=O)Nc1ccc(N2CCOCC2)cc1` (stereo unspecified), for which the activity change, negative = cytotoxicity in experiment [1] (at 35 µM (top of the series)) is -6.16% (inactive). With `CCC(=O)N1CCc2cc(-c3csc(NC(=O)c4cc5cccnc5o4)n3)ccc21`, in experiment [1] (at 35 µM (top of the series)), the activity change, negative = cytotoxicity is -0.539% (inactive). `Cc1ccccc1NC(=O)NCC1CCN(c2ccc(S(=O)(=O)N3CCOCC3)cc2)CC1`: in experiment [2], the concentration at half-maximal activity (AC50) is 58.3 µM.

For orientation: AC50 means the midpoint of the concentration-response curve, whichever way the signal moves.

(Values after PubChem BioAssay AID602126 (Broad Institute, 2011).)
